Measurements from different studies.
Lines come from different studies, so protocols differ. pIC50: −log10 of the molar value.

N.N.[Cl][Pt][Cl]  pIC50 (NALM-6; cell growth or viability, ATP luminescence; 72 h): 5.98
Nc1ncncc1-c1cn([C@@H]2O[C@](F)(CO)[C@@H](O)[C@H]2O)cn1  pIC50 (Severe acute respiratory syndrome coronavirus 2; viral replication, inhibitor; A549-ACE2; 24 h): < 4.00
O=[N+]([O-])NC(=S)NN=Cc1ccc(F)cc1  pIC50 (Leishmania tropica; parasite growth; J774.A1; 72 h, intracellular, amastigote): 3.73
Cc1c(O)cccc1C(=O)N[C@@H](CSc1ccccc1)[C@H](O)CN1C[C@H]2CCCC[C@H]2C[C@H]1C(=O)NC(C)(C)C  pIC50 (Severe acute respiratory syndrome coronavirus 2; viral replication, inhibitor; Calu-3; replicon): 5.39
COc1ncncc1-c1cn([C@@H]2O[C@](F)(CO[P@@](=O)(N[C@@H](C)C(=O)OC(C)C)Oc3ccccc3)[C@@H](OC(=O)C(C)C)[C@H]2OC(=O)C(C)C)cn1  pIC50 (Severe acute respiratory syndrome coronavirus 2; viral replication, inhibitor; A549-ACE2; 24 h): 4.59
CC1=NN(c2ccc(C)c(C)c2)C(=O)/C1=N\Nc1cccc(-c2cccc(C(=O)O)c2)c1O  pIC50 (Severe acute respiratory syndrome coronavirus 2; viral replication, inhibitor; Caco-2; replicon): 5.51
COc1nc(N)ncc1-c1cn([C@@H]2O[C@](F)(CO[P@@](=O)(N[C@@H](C)C(=O)OC(C)C)Oc3ccccc3)[C@@H](OC(=O)C(C)C)[C@H]2OC(=O)C(C)C)cn1  pIC50 (Severe acute respiratory syndrome coronavirus 2; viral replication, inhibitor; A549-ACE2; 24 h): 4.90
COc1ccc(C=NNC(=S)N[N+](=O)[O-])cc1OC  pIC50 (Leishmania tropica; parasite growth, MTT; 72 h, promastigote): 3.06
COc1ncc(-c2cn([C@@H]3O[C@](F)(CO[P@@](=O)(N[C@@H](C)C(=O)OC(C)C)Oc4ccccc4)[C@@H](O)[C@H]3O)cn2)cn1  pIC50 (Severe acute respiratory syndrome coronavirus 2; viral replication, inhibitor; A549-ACE2; 24 h): < 4.00
CCOc1nc2cccc(C(=O)O)c2n1Cc1ccc(-c2ccccc2-c2nnn[nH]2)cc1  pIC50 (Severe acute respiratory syndrome coronavirus 2; viral replication, inhibitor; Calu-3; replicon): 5.98
CC(=O)O[C@H]1C(=O)[C@@]2(C)[C@H]([C@H](OC(=O)c3ccccc3)[C@]3(O)C[C@H](OC(=O)[C@H](O)[C@@H](NC(=O)c4ccccc4)c4ccccc4)C(C)=C1C3(C)C)[C@]1(OC(C)=O)CO[C@@H]1C[C@@H]2O  inhibition (L02; cell growth or viability, CCK-8; 12.5 µM, 72 h): > 90%
Cc1ccc(NC(=O)C2(c3ccc4c(c3)OC(F)(F)O4)CC2)nc1-c1cccc(C(=O)O)c1  pIC50 (Severe acute respiratory syndrome coronavirus 2; viral replication, inhibitor; Calu-3; replicon): 6.34
COc1cnc(OC)n2nc(NS(=O)(=O)c3c(OCC(F)F)cccc3C(F)(F)F)nc12  inhibition (L02; cell growth or viability, CCK-8; 0.78 µM, 72 h): 0%
O=[N+]([O-])NC(=S)NN=Cc1ccc(Br)cc1  pIC50 (Leishmania tropica; parasite growth; J774.A1; 72 h, intracellular, amastigote): 2.94
